# p-CIP stab down = p/CIP protein destabilization; F442A p/CIP-EGFP cells, EGFP fluorescence, 16 h; 290,000 tested, 0.01% active; decrease of EGFP signal, % at 10 µM; Q05BA5;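 active = EGFP signal decrease of at least 30% at 10 µM or well 3 SD below plate mean, unless failing retest; inactive = the rest, including hits failing retest or dose response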
# DSG3 Ab inh = inhibitors of pemphigus antibody binding to human desmoglein-3 | P32926 | DSG3-coupled beads, scFv-anti-DSG3-GFP binding, flow cytometry; hits give low values | binding (percent of control), % at 10 µM | 310,000 tested, 0.48% active | AID 588358;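 active = binding more than 3 SD below its plate's average and above zero; inconclusive = below that plate limit but binding exactly zero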;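 note: hits lower antibody fragment binding to DSG3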
# Target sequence (P32926 whole entry, looked up, the tested form may be a part): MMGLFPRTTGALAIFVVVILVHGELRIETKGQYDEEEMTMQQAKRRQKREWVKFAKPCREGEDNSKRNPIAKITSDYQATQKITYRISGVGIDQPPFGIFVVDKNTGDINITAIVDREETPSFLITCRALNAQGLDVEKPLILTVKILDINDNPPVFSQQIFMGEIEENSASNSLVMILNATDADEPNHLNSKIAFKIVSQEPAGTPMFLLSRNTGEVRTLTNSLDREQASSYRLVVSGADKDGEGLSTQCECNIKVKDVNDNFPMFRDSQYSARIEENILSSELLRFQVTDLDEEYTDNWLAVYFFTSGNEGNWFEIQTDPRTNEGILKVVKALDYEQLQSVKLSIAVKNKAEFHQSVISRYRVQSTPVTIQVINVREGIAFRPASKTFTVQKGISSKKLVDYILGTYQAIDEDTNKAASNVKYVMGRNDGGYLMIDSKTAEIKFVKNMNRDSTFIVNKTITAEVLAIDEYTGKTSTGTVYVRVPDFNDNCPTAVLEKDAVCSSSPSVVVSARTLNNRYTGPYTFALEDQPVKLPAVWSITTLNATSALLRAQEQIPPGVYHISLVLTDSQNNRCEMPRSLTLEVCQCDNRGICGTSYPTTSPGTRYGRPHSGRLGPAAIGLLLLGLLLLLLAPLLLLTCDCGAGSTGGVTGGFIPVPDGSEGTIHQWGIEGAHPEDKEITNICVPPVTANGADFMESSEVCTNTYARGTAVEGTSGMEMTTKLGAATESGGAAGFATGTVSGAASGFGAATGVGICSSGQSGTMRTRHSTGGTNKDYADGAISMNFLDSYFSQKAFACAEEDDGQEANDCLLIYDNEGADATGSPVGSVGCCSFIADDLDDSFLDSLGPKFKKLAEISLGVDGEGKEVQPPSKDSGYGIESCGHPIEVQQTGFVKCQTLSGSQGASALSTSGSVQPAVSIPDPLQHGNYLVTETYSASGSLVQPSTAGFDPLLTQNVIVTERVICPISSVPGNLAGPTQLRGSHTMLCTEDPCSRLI
# Runt-CBFb FRET = blocks binding of human RUNX1 Runt domain to CBFb | AID 1496 | 220,000 tested, 0.46% active | Cerulean-Runt/Venus-CBFb FRET ratio 530/480, 1 h | Q01196+Q13951 | inhibition, % at 20 µM;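 active = inhibition over about 50% at 20 µM in the single-dose screen, limit read from the data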;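 note: 0% = DMSO wells and 100% = excess unlabeled CBFb competitor control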
#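 test system = Cerulean-tagged RUNX1 Runt domain (FRET donor) fusion protein | reagent = Venus-CBFb binding partner, 100 nM | incubation = protein complex preformed 1 h, compound exposure 1 h, room temperature, dark | detection = FRET fluorescence | read-out basis = loss of energy transfer signal | controls = 5 µM unlabeled CBFb as full-inhibition high control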
# Hck-Nef inh = inhibitors of human Hck kinase activated by Nef. 220,000 tested, 0.68% active. P08631. Recombinant Hck-YEEI plus Nef, Z-Lyte FRET kinase assay. inhibition, % at 20 µM;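 active = Hck-Nef kinase inhibition above about 50%, limit read from the data; inactive = inhibition below that limit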;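 note: 0% = DMSO with Hck plus Nef and 100% = Hck alone without Nef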
# Runt-SMMHC FRET = inhibitors of human RUNX1 Runt domain binding to CBFb-SMMHC; 220,000 tested, 0.74% active; Q01196+Q13951; inhibition, % at 20 µM; AID 1434; Cerulean-Runt/Venus-CBFb-SMMHC FRET ratio 530/480, 1 h;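 active = mean inhibition across duplicate retests at 20 µM reaching about 50%, limit read from the data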;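 note: 0% = DMSO wells and 100% = wells with excess untagged CBFb-SMMHC; inhibitors lower the FRET ratio by blocking Runt binding to CBFb-SMMHC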
# RanGTP-Imp inh = inhibitors of RanGTP-importin-beta interaction, primary screen, biochemical, FRET, CFP-Ran, YFP-importin-beta, homogeneous; cell-free CFP-Ran/YFP-importin-beta FRET ratio; inhibition, % (concentration not given with the values); 300,000 tested, 1.1% active;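 active = more than half of the replicate wells show a fall in the fluorescence ratio signal beyond about 16%, limit read from the data, passing the limit was not always enough; inconclusive = exactly half of the replicate wells pass the set limit; inactive = fewer than half of replicates pass the limit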;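 note: 0% = DMSO wells and 100% = Ran loaded with GDP instead of GTP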
# Runt-CBFb TRFRET = disrupts human RUNX1 Runt domain binding to CBFb; TR-FRET RUNX1 Runt domain-CBFb binding; AID 1502; 480 tested, 20% active; shares compounds with Runt-CBFb FRET; inhibition, % at 20 µM; in the data active = inhibition above about 40%
# Active calls of the source: *; i = inactive; ? = inconclusive; / = no result given. A selection: hits, their analogues and other compounds. The true share with any hit is near 2.1%.
SMILES,p-CIP stab down,DSG3 Ab inh,Runt-CBFb FRET,Hck-Nef inh,Runt-SMMHC FRET,RanGTP-Imp inh,Runt-CBFb TRFRET
O=c1[nH]c(=S)[nH]c2sc3c(c12)CCCCCC3,-3,108,/,/,/,2,/
CCCCOP(=O)(OCCCC)C1(C)CC(=O)CC(C)(C)C1 (configuration not stated),/,120,/,/,/,/,/
CC(C)CC(=O)NN1CCCCC1,-9,98,75*,-22,0,9,58*
Cc1ccc(NC(=O)CCC(=O)N/N=C/c2coc3ccc(F)cc3c2=O)cc1,/,93,/,/,/,1,/
Cc1ccc(CNc2nc(N)c([N+](=O)[O-])c(NCc3ccccc3)n2)cc1,-2,103,-1,1,3,-4,/
S=c1[nH]c(-c2ccc(Cl)cc2)cs1,6,98,50*,13,35,3,9
COc1cc(N2C(=O)C=CC2=O)c(OC)cc1Cl,-5,114,64*,-157,70*,?,11
O=C(O[C@@H]1OC2COC(=O)c3cc(O)c(O)c(O)c3-c3c(cc(O)c(O)c3O)C(=O)O[C@@H]([C@H]1O)[C@@H]2O)c1cc(O)c(O)c(O)c1,1,89,57*,38,42,6,67*
C=CCn1c(N)c(C(=O)OC(C)(C)C)c2nc3ccccc3nc21,-14,/,70*,41,95*,29*,-5
Cc1cnc(CN(C)C(=O)c2ccc3oc(Cc4ccc(Cl)cc4)nc3c2)[nH]1,-7,101,/,/,/,0,/
Cc1ccc(-c2nc(SCC(=O)N(C)c3c(N)n(Cc4ccccc4)c(=O)[nH]c3=O)n[nH]2)cc1,-5,106,/,/,/,0,/
CC(C)(C)n1nnnc1C(c1cc2cc3c(cc2[nH]c1=O)OCCO3)N1CCSCC1 (configuration not stated),-3,99,1,2,-2,-2,/
CCOC(=O)c1cnc2ccc(Cl)cc2c1NCCN(C)C,-11,110,64*,10,46,?,2
CN1CCc2c(sc3ncn4nc(-c5ccccc5O)nc4c23)C1,-6,/,57*,2,125*,/,-2
O=c1c2ccccc2sc2ccc(Cl)cc12,9,99,69*,8,128*,20*,i
CN(Cc1c(F)cccc1Cl)C(=O)c1cnc2ccccc2n1,-13,93,/,/,/,-3,/
CC(C)OC(=O)CSc1nnc2c(n1)[nH]c1ccc(F)cc12,5,99,-1,-6,-3,-5,/
Nc1nc(N)nc(-c2cc(O)ccc2O)n1,/,104,/,/,/,/,/
Cc1cccc(C2NC(=O)c3c(sc(C)c3C)N2)c1O (configuration not stated),-9,102,51*,2,4,-2,-17
O=C(NCc1ccccc1Cl)C1CCC(=O)N(CC2CCCCC2)C1 (configuration not stated),-12,101,/,/,/,3,/
Oc1ccc(O)c(-c2cnns2)c1,-4,/,71*,4,/,-1,-17
COc1ccc(C=C2NC(=S)NC2=O)cc1,/,114,/,/,/,/,/
CC1(C)CC(=O)C2=C(C1)Nc1[nH]c(=S)[nH]c(=O)c1C2c1ccccc1 (configuration not stated),-20,110,50*,0,59*,4,12
Cc1cccc(N2C(=O)C(Cl)=C(N3CCOCC3)C2=O)c1,-2,100,51*,-8,42,3,18
COC(=O)C1=C(C)OC(N)=C(C#N)C1c1ccsc1 (configuration not stated),-1,103,-6,-4,-6,3,/
SMILES,p-CIP stab down,DSG3 Ab inh,Runt-CBFb FRET,Hck-Nef inh,Runt-SMMHC FRET,RanGTP-Imp inh,Runt-CBFb TRFRET
Cc1ccc(S(=O)(=O)N2CCCCC2)cc1C(=O)NCCCN1CCOCC1,-9,105,/,/,/,1,/
O=S(=O)(c1ccc(=S)[nH]c1)N1CCCC1,/,127,/,/,/,/,/
Cc1ccc(S(=O)(=O)NC(C(=O)Oc2cc3oc(=O)cc(C)c3cc2Cl)C(C)C)cc1 (configuration not stated),7,96,61*,100*,115*,?,53*
CC(C(=O)N(C)c1ccccc1)N1CCN(C(=O)c2ccccc2)CC1 (configuration not stated),-11,105,/,/,/,-1,/
COc1ccc(/C=C(\C#N)C(=O)Nc2cccc3ncccc23)cc1OC,-20,99,69*,32,60*,50*,64*
COCCOC(=O)C1=C(C)NC2=C(C(=O)CC(C)(C)C2)C1c1cccnc1 (configuration not stated),-6,103,50*,23,109*,11,19
COc1ccc(S(=O)(=O)N(C(=O)C(C)C)c2ccc3oc(=O)sc3c2)cc1,-15,104,53*,2,56*,0,4
Cc1nc(N2CCCCC2)c2sc(=S)n(C)c2n1,-11,111,0,21,1,-1,/
O=C(NCCCc1ccccc1)c1ccc(CS(=O)Cc2ccc(Cl)cc2)o1 (configuration not stated),-2,/,/,/,/,-2,/
Cc1ccc(CSc2ccc(-c3ccco3)nn2)cc1,3,115,56*,2,51,0,36
Cc1nn(CC(=O)Nc2ccc(Cl)cc2)c(=O)c2cc(-c3ccccc3)nn12,-9,106,/,/,/,-2,/
O=C(Cn1c(=O)oc2ccccc21)Nc1n[nH]c(=S)s1,6,96,54*,-65,22,0,63*
CCOc1ccc2nc(NCCCNC(=O)c3cc(OC)c(OC)c(OC)c3)c(C#N)cc2c1,-4,93,60*,-13,81*,135*,7
COc1ccc(S(=O)(=O)NCc2cc(=O)n(C)c(=O)n2C)cc1F,-5,99,/,/,/,2,/
Cc1sc(NC(=O)CSc2nnc(COc3ccccc3)n2C)c(C#N)c1C,-10,99,0,1,2,-3,/
COc1cc(-c2nc3ccccc3s2)ccc1O,1,114,79*,155*,154*,0,34
COC(=O)c1ccc2c(=O)n(CCCCCC(=O)NCc3ccccc3)c(=O)[nH]c2c1,-11,92,-2,0,-2,0,/
COc1ccccc1N(C)S(=O)(=O)c1ccc(Cl)c(C(=O)Nc2cccc(C)n2)c1,/,103,/,/,/,8,/
CC(=O)NC1CC2CCCC(C1)N2C(=O)Nc1c(C)cccc1C (configuration not stated),/,103,/,/,/,/,/
CCOC(=O)c1c(-c2ccccc2)oc2ccc(OC(C)=O)cc12,-4,107,52*,1,-1,-2,29

# Assay outcomes (PubChem)
